Assay results reported in ChEMBL document CHEMBL2034880, “Synthesis and biological evaluation of pyrimidine-based dual inhibitors of human epidermal growth factor receptor 1 (HER-1) and HER-2 tyrosine kinases” (J Med Chem, 2012).
pIC50: −log10 of the molar value. One block for each compound: values may come before it.

Experiments:
[1] = biological target: Receptor-type tyrosine-protein kinase FLT3 (Homo sapiens, UniProt P36888); assay: Inhibition of Flt3
Insulin receptor = Insulin receptor (Homo sapiens, UniProt P06213); assay: Inhibition of IR
[2] = Half life in human liver microsomes at 5 uM; conditions: liver microsomes
[3] = biological target: Mast/stem cell growth factor receptor Kit (Homo sapiens, UniProt P10721); assay: Inhibition of cKIT
[4] = biological target: Dual specificity mitogen-activated protein kinase kinase 1 (Homo sapiens, UniProt Q02750); assay: Inhibition of MEK1
[5] = biological target: Cyclin-dependent kinase 1/cyclin B1 (Homo sapiens, UniProt P06493); assay: Inhibition of CDK1/cyclin B; format: protein-complex assay
[6] = biological target: Tyrosine-protein kinase ABL1 (Homo sapiens, UniProt P00519); assay: Inhibition of Abl
[7] = biological target: Vascular endothelial growth factor receptor 1 (Homo sapiens, UniProt P17948); assay: Inhibition of Flt1
[8] = biological target: Tyrosine-protein kinase SYK (Homo sapiens, UniProt P43405); assay: Inhibition of Syk
Aurora kinase A = Aurora kinase A (Homo sapiens, UniProt O14965); assay: Inhibition of Aurora A
[9] = Half life in dog liver microsomes at 5 uM; conditions: liver microsomes
[10] = biological target: Hepatocyte growth factor receptor (Homo sapiens, UniProt P08581); assay: Inhibition of MET
[11] = biological target: Serine/threonine-protein kinase STK11 (Homo sapiens, UniProt Q15831); assay: Inhibition of LKB1
[12] = Cytotoxicity against human JIMT1 cells expressing low HER-2 after 72 hrs by SRB assay; format: functional, cell-based; conditions: JIMT-1, 72 h
How it was run: (§1)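 Culture conditions: MDA-MB-361 and MDA-MB-453 grown in L-15 without CO2. NCI-N87, NCI-H1781 and NCI-H1975 grown in RPMI with 1 mM sodium pyruvate under 5% CO2. JIMT-1 grown in DMEM (4.5 g/L glucose) under 5% CO2. MDA-MB-175 grown in L-15 without CO2. All media contained 10% FBS and 1% penicillin-streptomycin, 37 °C. Growth inhibition/GI50 read-out was run per a cited earlier protocol.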

[13] = Half life in mouse liver microsomes at 5 uM; conditions: liver microsomes
[14] = biological target: Platelet-derived growth factor receptor alpha (Homo sapiens, UniProt P16234); assay: Inhibition of PDGFRalpha
MDA-MB-361 = assay: Cytotoxicity against ER activated human MDA-MB-361 cells expressing Her-2, Src and PIK3CA mutant after 72 hrs by SRB assay; format: functional, cell-based; conditions: MDA-MB-361, 72 h; how it was run: as §1
[15] = biological target: Receptor tyrosine-protein kinase erbB-2 (Homo sapiens, UniProt P04626); assay: Inhibition of HER2 preincubated for 10 mins followed by incubation for 30 mins by fluorescence polarization assay
Focal adhesion kinase 1 = Focal adhesion kinase 1 (Homo sapiens, UniProt Q05397); assay: Inhibition of FAK
[16] = biological target: 5'-AMP-activated protein kinase catalytic subunit alpha-1 (Homo sapiens, UniProt Q13131); assay: Inhibition of AMPKalpha1
[17] = Cytotoxicity against human NCI-H1781 cells expressing HER-2 G776insV_G/C after 72 hrs by SRB assay; format: functional, cell-based; conditions: NCI-H1781, 72 h; how it was run: as §1
MDA-MB-453 = assay: Cytotoxicity against PTEN-deficient human MDA-MB-453 cells expressing HER-2, and PIK3CA mutant after 72 hrs by SRB assay; format: functional, cell-based; conditions: MDA-MB-453, 72 h; how it was run: as §1
SK-BR-3 = assay: Cytotoxicity against human SKBR3 cells overexpressing HER-2 gene after 72 hrs by SRB assay; format: functional, cell-based; conditions: SK-BR-3, 72 h
How it was run: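 A431 and SK-Br3 cells grown in DMEM (4.5 g/L glucose, 1.5 g/L sodium bicarbonate) with 10% FBS at 37 °C, humidified 5% CO2. Proliferation/growth inhibition IC50 values are means of three independent experiments, each run in duplicate.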

[18] = biological target: Fibroblast growth factor receptor 1 (Homo sapiens, UniProt P11362); assay: Inhibition of FGFR1
[19] = biological target: Receptor tyrosine-protein kinase erbB-4 (Homo sapiens, UniProt Q15303); assay: Inhibition of HER4 preincubated for 10 mins followed by incubation for 30 mins by fluorescence polarization assay
[20] = biological target: Serine/threonine-protein kinase pim-1 (Homo sapiens, UniProt P11309); assay: Inhibition of PIM1
[21] = biological target: Insulin-like growth factor 1 receptor (Homo sapiens, UniProt P08069); assay: Inhibition of IGF-1R
[22] = Half life in rat liver microsomes at 5 uM; conditions: liver microsomes
[23] = biological target: Platelet-derived growth factor receptor beta (Homo sapiens, UniProt P09619); assay: Inhibition of PDGFRbeta
[24] = Cytotoxicity against human MDA-MB-175 cells expressing Src, Ret and low HER-2 after 72 hrs by SRB assay; format: functional, cell-based; how it was run: as §1
[25] = biological target: Tyrosine-protein kinase JAK2 (Homo sapiens, UniProt O60674); assay: Inhibition of JAK2
NCI-N87 = assay: Cytotoxicity against human NCI-N87 cells expressing HER-2 after 72 hrs by SRB assay; format: functional, cell-based; conditions: NCI-N87, 72 h; how it was run: as §1
NCI-H1975 = assay: Cytotoxicity against human NCI-H1975 cells expressing EGFR L858R/T790M mutant after 72 hrs by SRB assay; format: functional, cell-based; conditions: NCI-H1975, 72 h
How it was run: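 NCI-N87, NCI-H1781 and NCI-H1975 grown in RPMI with 1 mM sodium pyruvate under 5% CO2. JIMT-1 grown in DMEM (4.5 g/L glucose) under 5% CO2. All media contained 10% FBS and 1% penicillin-streptomycin, 37 °C. Growth inhibition/GI50 read-out was run per a cited earlier protocol.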

Chain of 5'-AMP-activated protein kinase catalytic subunit alpha-1 (Q13131 whole entry): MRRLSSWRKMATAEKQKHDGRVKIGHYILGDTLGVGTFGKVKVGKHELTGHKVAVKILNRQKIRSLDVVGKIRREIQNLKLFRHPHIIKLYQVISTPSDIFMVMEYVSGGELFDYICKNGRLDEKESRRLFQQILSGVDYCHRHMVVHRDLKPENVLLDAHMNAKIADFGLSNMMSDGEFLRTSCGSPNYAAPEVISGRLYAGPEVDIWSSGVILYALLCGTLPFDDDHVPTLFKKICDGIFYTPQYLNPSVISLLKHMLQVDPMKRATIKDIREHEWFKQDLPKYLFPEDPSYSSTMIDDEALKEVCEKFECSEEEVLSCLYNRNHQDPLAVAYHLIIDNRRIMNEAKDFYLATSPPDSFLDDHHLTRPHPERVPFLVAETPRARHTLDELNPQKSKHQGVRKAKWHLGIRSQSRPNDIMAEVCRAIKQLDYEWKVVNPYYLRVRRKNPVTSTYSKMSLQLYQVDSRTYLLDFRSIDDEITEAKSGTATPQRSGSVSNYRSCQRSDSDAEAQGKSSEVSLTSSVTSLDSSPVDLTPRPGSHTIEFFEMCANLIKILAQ
Chain of Insulin-like growth factor 1 receptor (P08069 31-736 limits assumed): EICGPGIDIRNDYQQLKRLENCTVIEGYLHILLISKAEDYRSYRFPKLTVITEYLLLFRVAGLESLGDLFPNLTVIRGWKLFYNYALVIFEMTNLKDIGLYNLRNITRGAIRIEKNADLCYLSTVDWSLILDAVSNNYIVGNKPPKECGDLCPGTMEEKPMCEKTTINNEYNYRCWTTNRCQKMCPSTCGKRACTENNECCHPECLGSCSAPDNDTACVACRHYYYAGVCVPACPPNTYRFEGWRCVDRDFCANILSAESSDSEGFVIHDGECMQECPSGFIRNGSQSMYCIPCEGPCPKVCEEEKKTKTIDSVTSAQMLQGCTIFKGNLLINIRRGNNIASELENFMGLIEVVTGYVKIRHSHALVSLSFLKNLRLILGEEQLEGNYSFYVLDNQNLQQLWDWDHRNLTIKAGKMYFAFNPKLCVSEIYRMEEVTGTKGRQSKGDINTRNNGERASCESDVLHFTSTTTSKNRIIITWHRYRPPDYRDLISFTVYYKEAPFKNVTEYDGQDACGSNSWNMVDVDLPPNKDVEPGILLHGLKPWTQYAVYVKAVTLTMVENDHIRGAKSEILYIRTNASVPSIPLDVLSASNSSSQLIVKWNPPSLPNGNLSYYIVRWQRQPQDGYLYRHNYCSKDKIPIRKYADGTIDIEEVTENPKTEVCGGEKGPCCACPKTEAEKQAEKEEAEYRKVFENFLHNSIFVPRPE
Chain of Insulin-like growth factor 1 receptor (P08069 741-1367 limits assumed): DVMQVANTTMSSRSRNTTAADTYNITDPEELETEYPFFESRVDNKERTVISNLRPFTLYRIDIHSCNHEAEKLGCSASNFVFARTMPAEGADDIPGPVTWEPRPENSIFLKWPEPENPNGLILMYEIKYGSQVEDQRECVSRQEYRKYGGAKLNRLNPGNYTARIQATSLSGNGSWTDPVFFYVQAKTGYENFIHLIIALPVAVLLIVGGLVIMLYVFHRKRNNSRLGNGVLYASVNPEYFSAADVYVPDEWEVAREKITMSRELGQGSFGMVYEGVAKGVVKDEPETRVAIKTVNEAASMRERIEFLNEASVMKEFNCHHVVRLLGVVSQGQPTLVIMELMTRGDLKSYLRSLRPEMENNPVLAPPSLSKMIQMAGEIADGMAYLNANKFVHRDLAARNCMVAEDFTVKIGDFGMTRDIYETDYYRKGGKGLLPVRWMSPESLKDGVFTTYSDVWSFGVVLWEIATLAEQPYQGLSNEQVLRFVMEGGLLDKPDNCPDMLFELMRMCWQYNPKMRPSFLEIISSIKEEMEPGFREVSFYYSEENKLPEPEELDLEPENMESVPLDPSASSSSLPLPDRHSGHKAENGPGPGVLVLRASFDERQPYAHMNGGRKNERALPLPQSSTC
Chain of Insulin receptor (P06213 28-758 limits assumed): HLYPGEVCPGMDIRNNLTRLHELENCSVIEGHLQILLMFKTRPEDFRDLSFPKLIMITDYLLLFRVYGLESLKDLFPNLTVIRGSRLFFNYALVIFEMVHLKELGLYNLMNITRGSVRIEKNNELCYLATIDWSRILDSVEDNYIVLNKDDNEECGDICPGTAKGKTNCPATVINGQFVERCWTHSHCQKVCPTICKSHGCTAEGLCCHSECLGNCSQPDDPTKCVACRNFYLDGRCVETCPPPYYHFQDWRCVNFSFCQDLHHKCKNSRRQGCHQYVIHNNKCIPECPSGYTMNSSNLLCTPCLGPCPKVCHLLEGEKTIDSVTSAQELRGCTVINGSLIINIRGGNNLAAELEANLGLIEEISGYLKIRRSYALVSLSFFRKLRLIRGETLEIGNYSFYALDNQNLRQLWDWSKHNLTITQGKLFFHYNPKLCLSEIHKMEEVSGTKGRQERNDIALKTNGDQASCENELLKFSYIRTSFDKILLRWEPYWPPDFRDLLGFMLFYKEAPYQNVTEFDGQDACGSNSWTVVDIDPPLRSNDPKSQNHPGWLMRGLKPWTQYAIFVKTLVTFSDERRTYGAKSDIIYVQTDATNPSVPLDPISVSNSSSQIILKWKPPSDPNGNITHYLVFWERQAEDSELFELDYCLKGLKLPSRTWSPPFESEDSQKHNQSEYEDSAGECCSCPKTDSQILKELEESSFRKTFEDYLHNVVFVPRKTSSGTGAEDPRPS
Chain of Insulin receptor (P06213 763-1382 limits assumed): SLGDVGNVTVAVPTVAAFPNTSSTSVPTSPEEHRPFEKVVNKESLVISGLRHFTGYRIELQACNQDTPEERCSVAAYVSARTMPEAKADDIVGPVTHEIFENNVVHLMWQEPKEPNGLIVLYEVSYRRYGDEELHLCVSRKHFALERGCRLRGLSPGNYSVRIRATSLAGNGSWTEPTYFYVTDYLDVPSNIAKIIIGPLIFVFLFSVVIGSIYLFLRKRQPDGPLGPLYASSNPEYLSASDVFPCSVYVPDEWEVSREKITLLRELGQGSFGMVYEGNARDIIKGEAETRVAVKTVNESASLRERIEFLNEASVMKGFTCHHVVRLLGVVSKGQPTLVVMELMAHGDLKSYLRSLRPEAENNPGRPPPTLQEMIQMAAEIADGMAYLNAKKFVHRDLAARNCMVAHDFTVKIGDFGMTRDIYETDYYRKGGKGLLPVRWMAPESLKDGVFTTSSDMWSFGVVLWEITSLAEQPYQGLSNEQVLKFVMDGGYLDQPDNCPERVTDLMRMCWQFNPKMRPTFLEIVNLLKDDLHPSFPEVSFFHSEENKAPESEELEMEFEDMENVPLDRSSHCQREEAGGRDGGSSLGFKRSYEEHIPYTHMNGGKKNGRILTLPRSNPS
Chain of Vascular endothelial growth factor receptor 1 (P17948 whole entry): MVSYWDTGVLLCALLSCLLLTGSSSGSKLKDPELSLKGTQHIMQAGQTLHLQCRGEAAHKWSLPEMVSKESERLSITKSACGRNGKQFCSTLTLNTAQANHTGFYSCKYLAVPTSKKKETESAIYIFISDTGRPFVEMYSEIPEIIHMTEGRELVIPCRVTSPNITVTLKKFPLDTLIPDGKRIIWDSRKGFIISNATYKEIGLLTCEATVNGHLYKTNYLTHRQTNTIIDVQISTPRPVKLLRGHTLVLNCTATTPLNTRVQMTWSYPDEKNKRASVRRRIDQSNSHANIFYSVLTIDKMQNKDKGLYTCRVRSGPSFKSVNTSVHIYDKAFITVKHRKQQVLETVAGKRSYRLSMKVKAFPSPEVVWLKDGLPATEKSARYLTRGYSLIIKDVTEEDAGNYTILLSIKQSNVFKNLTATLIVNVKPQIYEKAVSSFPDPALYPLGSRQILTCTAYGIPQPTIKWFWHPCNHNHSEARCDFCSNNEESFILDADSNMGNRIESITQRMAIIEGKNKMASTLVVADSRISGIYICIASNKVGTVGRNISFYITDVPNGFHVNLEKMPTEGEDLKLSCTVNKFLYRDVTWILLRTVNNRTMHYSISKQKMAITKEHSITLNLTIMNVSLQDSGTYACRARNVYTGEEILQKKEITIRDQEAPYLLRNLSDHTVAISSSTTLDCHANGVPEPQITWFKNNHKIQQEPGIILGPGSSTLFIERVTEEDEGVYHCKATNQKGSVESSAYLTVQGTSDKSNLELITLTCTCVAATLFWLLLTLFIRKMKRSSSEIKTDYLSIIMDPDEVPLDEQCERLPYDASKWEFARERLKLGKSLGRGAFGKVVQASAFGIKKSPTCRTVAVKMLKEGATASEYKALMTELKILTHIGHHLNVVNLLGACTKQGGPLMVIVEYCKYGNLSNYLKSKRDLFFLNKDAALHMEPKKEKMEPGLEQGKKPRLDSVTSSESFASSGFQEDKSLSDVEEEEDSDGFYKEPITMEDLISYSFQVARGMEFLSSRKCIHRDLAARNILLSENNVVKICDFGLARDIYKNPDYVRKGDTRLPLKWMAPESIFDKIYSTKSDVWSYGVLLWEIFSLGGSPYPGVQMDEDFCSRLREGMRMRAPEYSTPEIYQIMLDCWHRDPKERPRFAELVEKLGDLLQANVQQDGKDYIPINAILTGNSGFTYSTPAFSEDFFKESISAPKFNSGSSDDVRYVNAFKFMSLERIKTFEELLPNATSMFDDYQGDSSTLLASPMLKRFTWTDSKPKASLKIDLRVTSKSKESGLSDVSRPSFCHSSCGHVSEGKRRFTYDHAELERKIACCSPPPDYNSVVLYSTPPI
Chain of Serine/threonine-protein kinase pim-1 (P11309 whole entry): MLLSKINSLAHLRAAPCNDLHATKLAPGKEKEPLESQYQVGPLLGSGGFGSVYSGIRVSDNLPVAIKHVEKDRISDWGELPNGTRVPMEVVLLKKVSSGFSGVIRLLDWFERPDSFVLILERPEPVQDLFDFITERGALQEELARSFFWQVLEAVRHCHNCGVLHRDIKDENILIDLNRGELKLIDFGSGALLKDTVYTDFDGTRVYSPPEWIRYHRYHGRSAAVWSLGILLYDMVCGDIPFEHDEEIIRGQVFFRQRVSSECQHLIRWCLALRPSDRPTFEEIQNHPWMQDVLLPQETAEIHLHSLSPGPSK

pIC50 [1]: < 5.52 | pIC50 (Insulin receptor): < 5.52 | half-life at 5 µM [2]: 25 min | pIC50 [3]: < 5.52 | pIC50 [4]: < 5.52 | pIC50 [5]: < 5.52 | pIC50 [6]: < 5.52 | pIC50 [7]: < 5.52 | pIC50 [8]: < 5.52 | pIC50 (Aurora kinase A): < 5.52 | half-life at 5 µM [9]: 46 min | pIC50 [10]: < 5.52 | pIC50 [11]: < 5.52 | half-life at 5 µM [13]: 17 min | pIC50 [14]: < 5.52 | pIC50 [15]: 7.65 | pIC50 (Focal adhesion kinase 1): < 5.52 | pIC50 [16]: < 5.52 | pIC50 [18]: < 5.52 | pIC50 [19]: 8.40 | pIC50 [20]: < 5.52 | pIC50 [21]: < 5.52 | half-life at 5 µM [22]: 23 min | pIC50 [23]: < 5.52 | pIC50 [25]: < 5.52
Structure (SMILES): C=CC(=O)NCc1coc(-c2c(N)ncnc2Nc2ccc(OCc3ccccn3)c(Cl)c2)n1
pIC50 [12]: 5.73 | pIC50 (MDA-MB-361): 6.25 | pIC50 [17]: 7.66 | pIC50 (MDA-MB-453): 8.30 | pIC50 (SK-BR-3): 9.15 | pIC50 [24]: 8.80

Structure (SMILES): CS(=O)(=O)CCNCc1ccc(-c2ccc3ncnc(Nc4ccc(OCc5cccc(F)c5)c(Cl)c4)c3c2)o1 [LAPATINIB]
pIC50 (NCI-N87): 7.44 | pIC50 (NCI-H1975): < 6.00 | pIC50 [12]: < 5.00 | pIC50 (MDA-MB-361): 5.99 | pIC50 [17]: 5.52 | pIC50 (MDA-MB-453): 6.26 | pIC50 [24]: 7.35
